ChEMBL document CHEMBL4689842, “EUbOPEN Chemogenomics Library wave 1” (2021)

System: U2OS
Test: Multiplex assay against U2OS
Type: toxicity, cell-based
Details: human
Method in brief: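 Cells were classed with CellPathfinder machine-learning gating, first as Hoechst high-intensity objects or normal cells, then (normal cells) as healthy, pyknosed or fragmented nuclei, and finally (pyknosed cells) as mitotic or apoptotic. Staining of live cells at seeding used Hoechst33342, BioTracker Green Microtubule Cytoskeleton Dye, MitoTracker Red and Annexin V Alexa Fluor 680, with imaging on a CQ1 microscope at 37°C and 5% CO2 after compound addition. Tubulin, mitochondrial-mass and membrane-permeability phenotypes are per cents of healthy-nucleus cells.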

[1] = 12 h, 1 µM, compound concentration 1 uM, replicate 1
[2] = 12 h, 1 µM, compound concentration 1 uM, replicate 2
[3] = 12 h, 10 µM, compound concentration 10 uM, replicate 1
[4] = 12 h, 10 µM, compound concentration 10 uM, replicate 2
[5] = 24 h, 1 µM, compound concentration 1 uM, replicate 1
[6] = 24 h, 1 µM, compound concentration 1 uM, replicate 2
[7] = 24 h, 10 µM, compound concentration 10 uM, replicate 1
[8] = 24 h, 10 µM, compound concentration 10 uM, replicate 2
[9] = 48 h, 1 µM, compound concentration 1 uM, replicate 1
[10] = 48 h, 1 µM, compound concentration 1 uM, replicate 2
[11] = 48 h, 10 µM, compound concentration 10 uM, replicate 1
[12] = 48 h, 10 µM, compound concentration 10 uM, replicate 2

`N#CCNC(=O)c1ccc(-c2ccnc(Nc3ccc(N4CCOCC4)cc3)n2)cc1` [MOMELOTINIB] was tested, and the “Population Apoptotic (%)” value [1] was 70%, the “Population Fragmented Nuclei (%)” value [1] was 12% and the “Population Healthy Nuclei (%)” value [1] was 77%. The “Population Hoechst High Intensity Objects (%)” value [1] was 5%, the “Population Membrane Permeable-Phenotype (%)” value [1] was 9% and the “Population Mitochondria Different-Phenotype (%)” value [1] was 6%. For the same compound, the “Population Mitotic Cells (%)” value [1] was 29%, the “Population Normal (%)” value [1] was 94% and the “Population Pyknosed Nuclei (%)” value [1] was 10%. The “Population Tubulin-Different-Phenotype (%)” value [1] was 18%, the “Total Cell Count” value [1] was 3583 and the “Population Apoptotic (%)” value [2] was 60%. For the same compound, the “Population Fragmented Nuclei (%)” value [2] was 1%, the “Population Healthy Nuclei (%)” value [2] was 88% and the “Population Hoechst High Intensity Objects (%)” value [2] was 8%. The “Population Membrane Permeable-Phenotype (%)” value [2] was 2%, the “Population Mitochondria Different-Phenotype (%)” value [2] was 13% and the “Population Mitotic Cells (%)” value [2] was 40%. For the same compound, the “Population Normal (%)” value [2] was 91%, the “Population Pyknosed Nuclei (%)” value [2] was 9% and the “Population Tubulin-Different-Phenotype (%)” value [2] was 11%. For the same compound, the “Total Cell Count” value [2] was 3119, the “Population Apoptotic (%)” value [3] was 44% and the “Population Fragmented Nuclei (%)” value [3] was 18%. The “Population Healthy Nuclei (%)” value [3] was 57%, the “Population Hoechst High Intensity Objects (%)” value [3] was 6% and the “Population Membrane Permeable-Phenotype (%)” value [3] was 10%. For the same compound, the “Population Mitochondria Different-Phenotype (%)” value [3] was 20%, the “Population Mitotic Cells (%)” value [3] was 55% and the “Population Normal (%)” value [3] was 93%. For the same compound, the “Population Pyknosed Nuclei (%)” value [3] was 23%, the “Population Tubulin-Different-Phenotype (%)” value [3] was 20% and the “Total Cell Count” value [3] was 180. For the same compound, the “Population Apoptotic (%)” value [4] was 13%, the “Population Fragmented Nuclei (%)” value [4] was 27% and the “Population Healthy Nuclei (%)” value [4] was 47%. For the same compound, the “Population Hoechst High Intensity Objects (%)” value [4] was 10%, the “Population Membrane Permeable-Phenotype (%)” value [4] was 0% and the “Population Mitochondria Different-Phenotype (%)” value [4] was 6%. For the same compound, the “Population Mitotic Cells (%)” value [4] was 86%, the “Population Normal (%)” value [4] was 89% and the “Population Pyknosed Nuclei (%)” value [4] was 24%. For the same compound, the “Population Tubulin-Different-Phenotype (%)” value [4] was 6%, the “Total Cell Count” value [4] was 56 and the “Population Apoptotic (%)” value [5] was 42%. The “Population Fragmented Nuclei (%)” value [5] was 14%, the “Population Healthy Nuclei (%)” value [5] was 78% and the “Population Hoechst High Intensity Objects (%)” value [5] was 3%. For the same compound, the “Population Membrane Permeable-Phenotype (%)” value [5] was 10%, the “Population Mitochondria Different-Phenotype (%)” value [5] was 9% and the “Population Mitotic Cells (%)” value [5] was 57%. The “Population Normal (%)” value [5] was 96%, the “Population Pyknosed Nuclei (%)” value [5] was 7% and the “Population Tubulin-Different-Phenotype (%)” value [5] was 17%. For the same compound, the “Total Cell Count” value [5] was 3609, the “Population Apoptotic (%)” value [6] was 66% and the “Population Fragmented Nuclei (%)” value [6] was 7%. The “Population Healthy Nuclei (%)” value [6] was 86%, the “Population Hoechst High Intensity Objects (%)” value [6] was 10% and the “Population Membrane Permeable-Phenotype (%)” value [6] was 6%. The “Population Mitochondria Different-Phenotype (%)” value [6] was 15%, the “Population Mitotic Cells (%)” value [6] was 33% and the “Population Normal (%)” value [6] was 89%. For the same compound, the “Population Pyknosed Nuclei (%)” value [6] was 5%, the “Population Tubulin-Different-Phenotype (%)” value [6] was 8% and the “Total Cell Count” value [6] was 3108. For the same compound, the “Population Apoptotic (%)” value [7] was 61%, the “Population Fragmented Nuclei (%)” value [7] was 20% and the “Population Healthy Nuclei (%)” value [7] was 46%. For the same compound, the “Population Hoechst High Intensity Objects (%)” value [7] was 8%, the “Population Membrane Permeable-Phenotype (%)” value [7] was 13% and the “Population Mitochondria Different-Phenotype (%)” value [7] was 20%. The “Population Mitotic Cells (%)” value [7] was 38%, the “Population Normal (%)” value [7] was 91% and the “Population Pyknosed Nuclei (%)” value [7] was 33%. For the same compound, the “Population Tubulin-Different-Phenotype (%)” value [7] was 20%, the “Total Cell Count” value [7] was 194 and the “Population Apoptotic (%)” value [8] was 45%. For the same compound, the “Population Fragmented Nuclei (%)” value [8] was 31%, the “Population Healthy Nuclei (%)” value [8] was 52% and the “Population Hoechst High Intensity Objects (%)” value [8] was 5%. For the same compound, the “Population Membrane Permeable-Phenotype (%)” value [8] was 28%, the “Population Mitochondria Different-Phenotype (%)” value [8] was 34% and the “Population Mitotic Cells (%)” value [8] was 54%. For the same compound, the “Population Normal (%)” value [8] was 94%, the “Population Pyknosed Nuclei (%)” value [8] was 16% and the “Population Tubulin-Different-Phenotype (%)” value [8] was 14%. The “Total Cell Count” value [8] was 59, the “Population Apoptotic (%)” value [9] was 27% and the “Population Fragmented Nuclei (%)” value [9] was 9%. The “Population Healthy Nuclei (%)” value [9] was 82%, the “Population Hoechst High Intensity Objects (%)” value [9] was 3% and the “Population Membrane Permeable-Phenotype (%)” value [9] was 2%. For the same compound, the “Population Mitochondria Different-Phenotype (%)” value [9] was 18%, the “Population Mitotic Cells (%)” value [9] was 72% and the “Population Normal (%)” value [9] was 96%. For the same compound, the “Population Pyknosed Nuclei (%)” value [9] was 7%, the “Population Tubulin-Different-Phenotype (%)” value [9] was 19% and the “Total Cell Count” value [9] was 3211. For the same compound, the “Population Apoptotic (%)” value [10] was 100%, the “Population Fragmented Nuclei (%)” value [10] was 7% and the “Population Healthy Nuclei (%)” value [10] was 89%. For the same compound, the “Population Hoechst High Intensity Objects (%)” value [10] was 2%, the “Population Membrane Permeable-Phenotype (%)” value [10] was 8% and the “Population Mitochondria Different-Phenotype (%)” value [10] was 17%. The “Population Mitotic Cells (%)” value [10] was 0%, the “Population Normal (%)” value [10] was 97% and the “Population Pyknosed Nuclei (%)” value [10] was 2%. For the same compound, the “Population Tubulin-Different-Phenotype (%)” value [10] was 22%, the “Total Cell Count” value [10] was 3226 and the “Population Apoptotic (%)” value [11] was 72%. The “Population Fragmented Nuclei (%)” value [11] was 29%, the “Population Healthy Nuclei (%)” value [11] was 26% and the “Population Hoechst High Intensity Objects (%)” value [11] was 4%. The “Population Membrane Permeable-Phenotype (%)” value [11] was 20%, the “Population Mitochondria Different-Phenotype (%)” value [11] was 20% and the “Population Mitotic Cells (%)” value [11] was 27%. The “Population Normal (%)” value [11] was 95%, the “Population Pyknosed Nuclei (%)” value [11] was 43% and the “Population Tubulin-Different-Phenotype (%)” value [11] was 25%. For the same compound, the “Total Cell Count” value [11] was 241, the “Population Apoptotic (%)” value [12] was 53% and the “Population Fragmented Nuclei (%)” value [12] was 33%. For the same compound, the “Population Healthy Nuclei (%)” value [12] was 44%, the “Population Hoechst High Intensity Objects (%)” value [12] was 11% and the “Population Membrane Permeable-Phenotype (%)” value [12] was 26%. The “Population Mitochondria Different-Phenotype (%)” value [12] was 38%, the “Population Mitotic Cells (%)” value [12] was 46% and the “Population Normal (%)” value [12] was 88%. The “Population Pyknosed Nuclei (%)” value [12] was 22%, the “Population Tubulin-Different-Phenotype (%)” value [12] was 26% and the “Total Cell Count” value [12] was 71.
